Only some compounds are listed: those with a hit (about 2.6% of all), similar ones and a draw of the others.
GSTO1 counter: GSTO1 inhibition, counter-screen for RBBP9 inhibitors | P78417 | recombinant GSTO1, activity-based probe fluorescence polarization | inhibition, % at 5.96 µM | 1.1% of 300,000 active;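 active means inhibition above the campaign mean inhibition plus 3 SD, cut at about 35% in these data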;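 further: 0% = GSTO1-1 with DMSO and 100% = wells lacking GSTO1-1 enzyme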
TDP2 absorb: blocks human TDP2 phosphodiesterase activity; AID 720702; 0.34% of 370,000 active; O95551; inhibition, % at 12.8 µM; recombinant TDP2, T5PNP hydrolysis, p-nitrophenol absorbance 415 nm;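 active means inhibition above the mean of all tested compounds plus 3 SD, set per campaign, cut at about 25% in these data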;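 further: 0% = DMSO with enzyme and 100% = buffer with substrate but no TDP2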
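Read-out basis: percent inhibition. System: recombinant human TDP2. Buffer or medium: Mg2+-containing Tris-HCl buffer, pH 7.5. Repeats: single replicate. Timing: reaction 2 h, 37 °C. Benchmarks: high control without enzyme, low control DMSO plus TDP2. Probe or stimulus: 5 mM T5PNP. Doses: 12.8 µM only. Measured by: epi absorbance of p-nitrophenol freed from T5PNP by hydrolysis.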
PRMT1 FP inh: PRMT1 (human) inhibition, primary screen; recombinant PRMT1, activity-based probe fluorescence polarization; Q99873; 1.3% of 370,000 active; inhibition, % at 2.79 µM; AID 652257;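 active means inhibition above about 21% made by adding two undisclosed values, limit read from the data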
PAD4 inh: PAD4 (human) enzyme inhibition; Q9UM07; AID 485272; 0.41% of 330,000 active; inhibition, % at 6.36 µM; recombinant PAD4, RCA probe fluorescence polarization;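 active means percent inhibition above a cutoff equal to the mean of all tested compounds plus 3 SD, cut at about 15% in these data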;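 further: 0% = PAD4 with RCA probe and DMSO and 100% = probe without PAD4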
Target sequence (Q9UM07 whole entry, looked up): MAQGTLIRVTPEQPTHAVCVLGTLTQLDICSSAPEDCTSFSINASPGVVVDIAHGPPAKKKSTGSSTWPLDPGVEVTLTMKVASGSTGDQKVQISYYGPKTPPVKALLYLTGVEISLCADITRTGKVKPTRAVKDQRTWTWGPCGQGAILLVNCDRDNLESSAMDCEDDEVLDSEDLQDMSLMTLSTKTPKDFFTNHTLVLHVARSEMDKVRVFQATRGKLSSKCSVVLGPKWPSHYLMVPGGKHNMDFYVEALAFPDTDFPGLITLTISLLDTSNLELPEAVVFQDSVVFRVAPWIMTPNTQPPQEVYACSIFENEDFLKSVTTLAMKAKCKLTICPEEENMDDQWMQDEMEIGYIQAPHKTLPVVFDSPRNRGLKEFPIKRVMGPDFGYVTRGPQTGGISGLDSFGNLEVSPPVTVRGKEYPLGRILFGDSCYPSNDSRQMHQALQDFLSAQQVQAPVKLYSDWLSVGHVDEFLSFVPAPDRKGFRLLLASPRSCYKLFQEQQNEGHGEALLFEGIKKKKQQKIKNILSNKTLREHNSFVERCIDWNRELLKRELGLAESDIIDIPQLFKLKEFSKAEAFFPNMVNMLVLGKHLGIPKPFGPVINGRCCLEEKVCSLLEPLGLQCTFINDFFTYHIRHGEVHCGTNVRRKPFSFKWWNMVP
Apaf1 inhib: human Apaf-1 inhibition | O14727 | reconstituted apoptosome caspase-3 activity, DEVD-Rh110 fluorescence | inhibition, % at 20 µM | 0.71% of 330,000 active; active means inhibition of at least 40% at 20 µM;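 further: plate controls were DMSO wells for no effect and DEVD-CHO caspase inhibitor wells for full effect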
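System: Apoptosome proteins | Medium: Hepes pH 7.5 with detergent and BSA | Also added: Cytochrome c trigger plus (Z-DEVD)2-Rh110 caspase-3 substrate | Incubation: 30 min compound preincubation, 50 min activation, room temperature | Detection: Rhodamine 110 fluorescence at Ex 480/Em 540 nm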
PRMT1 confirm: PRMT1 (human) inhibition, FP confirmation; shares compounds with PRMT1 FP inh; inhibition, % at 2.79 µM; 42% of 3,300 active; recombinant His-PRMT1, activity-based probe fluorescence polarization; AID 687036;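 active means mean inhibition across replicates above the hit cutoff derived for the earlier primary screen, cut at about 22% in these data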
Numbers without * were called inactive.

COc1ccc(-c2cc(C(=O)NN=Cc3cccn3C)[nH]n2)cc1 was read as TDP2 absorb -5 and PRMT1 FP inh 8.
For O=C(O)C1CSC(c2coc3ccccc3c2=O)N1 (centres undefined) the results were GSTO1 counter 30, TDP2 absorb -3, PRMT1 FP inh 51*, PAD4 inh 1, Apaf1 inhib 18 and PRMT1 confirm 35*.
Cc1nc2sccn2c(=O)c1S(=O)(=O)N1CCN(c2cccc(Cl)c2)CC1 was read as GSTO1 counter 2, TDP2 absorb 0, PRMT1 FP inh 0, PAD4 inh 0 and Apaf1 inhib 10.
Screening CCOc1ccc(NC(=S)Nc2ccc(OCC)cc2)cc1 returned GSTO1 counter 1, TDP2 absorb -5, PRMT1 FP inh -2, PAD4 inh -12 and Apaf1 inhib -1.
Screening N#CC1=C(N)NC(=S)C(C(N)=O)C1c1ccccc1F (centres undefined) returned GSTO1 counter 26, TDP2 absorb 2, PRMT1 FP inh 64*, PAD4 inh 3, Apaf1 inhib 17 and PRMT1 confirm 34*.
Cc1ccccc1/C=N/n1c(COc2ccccc2)n[nH]c1=S was read as TDP2 absorb -9, PRMT1 FP inh -1 and Apaf1 inhib 4.
For N#C/C(=C\c1ccc(N2CCOCC2)o1)c1ccccc1 the results were GSTO1 counter 1, TDP2 absorb 7, PRMT1 FP inh 12, PAD4 inh 2 and Apaf1 inhib 12.
`CC1CC(C)CN(C(=O)C2CCN(S(=O)(=O)c3c(Cl)cccc3Cl)CC2)C1` (centres undefined) gave GSTO1 counter -1, TDP2 absorb -10, PRMT1 FP inh 6, PAD4 inh 0 and Apaf1 inhib 14.
For CC/C(=C/c1sc2ccc(C)cc2[n+]1CCO)SC the results were GSTO1 counter -9, TDP2 absorb 5, PRMT1 FP inh 52*, PAD4 inh 6, Apaf1 inhib -4 and PRMT1 confirm 17.
`COc1ccc(OC)c(-c2cc(C3CCN(c4cc(Cl)nc(N)n4)CC3)[nH]n2)c1` gave GSTO1 counter -1, TDP2 absorb 0, PRMT1 FP inh 40*, PAD4 inh -1, Apaf1 inhib 20 and PRMT1 confirm -1.
Screening COc1ccccc1NC(CC(=O)c1ccccc1)C(=O)OCC(=O)c1ccc(C)c(C)c1 (centres undefined) returned GSTO1 counter -2, TDP2 absorb -11, PRMT1 FP inh 50*, PAD4 inh -4, Apaf1 inhib 8 and PRMT1 confirm 10.
CN1/C(=C/C(=O)C2CCC2)Sc2ccccc21 was read as GSTO1 counter -4, TDP2 absorb -8, PRMT1 FP inh 63*, PAD4 inh -6, Apaf1 inhib 4 and PRMT1 confirm 2.
For CSc1ccc(C2=C/C(=C3/SC(=S)NC3=O)c3ccccc3O2)cc1 the results were TDP2 absorb 0 and PRMT1 FP inh 0.
N#Cc1c(SCC(=O)Nc2nc3ccccc3s2)sc2c(O)cc(=O)[nH]c12 was read as TDP2 absorb -2, PRMT1 FP inh 52*, PAD4 inh -18, Apaf1 inhib -12 and PRMT1 confirm 7.
O=C1NC(=S)S/C1=C\c1cc(Cl)cc(Cl)c1O was read as TDP2 absorb -5, PRMT1 FP inh 32* and PRMT1 confirm 34*.
`CC[C@]12c3[nH]c4ccc(OC)cc4c3CCN1C(=O)C(CC(=O)NCCN1CCOCC1)C[C@@H]2C(=O)N1CCN(C(=O)c2ccco2)CC1` (some centres undefined) gave TDP2 absorb 6, PRMT1 FP inh 4, PAD4 inh 0 and Apaf1 inhib 12.
`O=C(CSc1ccc(-c2ccco2)nn1)c1ccc(F)cc1` gave GSTO1 counter 1, TDP2 absorb -14, PRMT1 FP inh 54*, PAD4 inh 0, Apaf1 inhib -2 and PRMT1 confirm 13.
For O=C1C=CC(=O)N1c1ccc(O)cc1 the results were GSTO1 counter 2, TDP2 absorb -8, PRMT1 FP inh 90*, PAD4 inh -3, Apaf1 inhib -25 and PRMT1 confirm 92*.
For CC(C)c1ccc(N2C(=O)/C(=C/N(C)C)SC2=S)cc1 the results were GSTO1 counter -223, TDP2 absorb 1, PRMT1 FP inh 26*, PAD4 inh -93, Apaf1 inhib 2 and PRMT1 confirm 20.
For CCN1C(N(C)CCc2cccs2)=N[C@@H](c2ccccc2)C(C(=O)OC)=C1C the results were GSTO1 counter 1, TDP2 absorb 0, PRMT1 FP inh 3, PAD4 inh -2 and Apaf1 inhib 8.
`O=C(COC(=O)c1cc(-c2ccc(Cl)s2)nc2ccccc12)NCc1ccco1` gave GSTO1 counter -24, TDP2 absorb -3, PRMT1 FP inh 30*, PAD4 inh -5, Apaf1 inhib 13 and PRMT1 confirm 3.
Cc1cccc(C)c1NC(=O)C1(C)CSCC(=O)N1Cc1cccs1 (centres undefined) was read as TDP2 absorb -13 and PRMT1 FP inh 0.
Screening COC(=O)c1cccc(-n2c(CCC(=O)O)ccc2-c2cccs2)c1 returned GSTO1 counter 0, TDP2 absorb 12, PRMT1 FP inh 40*, PAD4 inh -7, Apaf1 inhib 0 and PRMT1 confirm 16.
Cc1ccc(-n2c(Cc3cccs3)nnc2SCC(=O)Nc2ccccc2-c2ccccc2)cc1 was read as TDP2 absorb 6 and PRMT1 FP inh -1.
`CCC(=O)Nc1nc(C)c(-c2csc(Nc3cccc(O)c3)n2)s1` gave GSTO1 counter 1, TDP2 absorb -19, PRMT1 FP inh 49*, PAD4 inh -2, Apaf1 inhib 10 and PRMT1 confirm 5.
For O=C1C=C(N2CCN(c3ccccn3)CC2)C(=O)c2c(O)ccc(O)c21 the results were TDP2 absorb 3 and PRMT1 FP inh 2.
For Cc1ccc(C2C(C#N)=C(N)Oc3n[nH]c(-c4cccnc4)c32)o1 (centres undefined) the results were GSTO1 counter 15, TDP2 absorb 14, PRMT1 FP inh 2, PAD4 inh -9 and Apaf1 inhib 15.
`CN(C)CCCN(C(=O)c1ccc(S(=O)(=O)N2CCc3ccccc32)cc1)c1nc2c(Cl)cccc2s1` gave GSTO1 counter -4, TDP2 absorb 10, PRMT1 FP inh 33*, PAD4 inh 4, Apaf1 inhib 3 and PRMT1 confirm 8.
Screening CCCCCCCCN1C(=O)[C@H](CC(=O)NCCC(C)C)C[C@@]2(C(=O)OCC)CCC=C12 returned TDP2 absorb -10 and PRMT1 FP inh 0.
Screening CCN1C(=O)CC(SC2CC(=O)N(CC)C2=O)C1=O (centres undefined) returned TDP2 absorb -9, PRMT1 FP inh 33* and PRMT1 confirm 27*.
For C[C@H]1CCCN1c1ccc2c(c1)O[C@@H]1CCN(C1)S2(=O)=O the results were TDP2 absorb 10 and PRMT1 FP inh 5.

Source: PubChem (several laboratories)
